According to ChEMBL document CHEMBL4002611, “Discovery of medium ring thiophosphorus based heterocycles as antiproliferative agents” (Bioorg Med Chem Lett, 2017):
pIC50: −log10 of the molar value.

Assays:
[1] = Drug metabolism in human MCF7 cells assessed as H2S release from compound at 400 uM incubated for 5 hrs by confocal microscopic assay; format: ADME, cell-based; settings: mcf7, 5 h
Summary of the method: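 MCF-7 cells loaded with an H₂S-sensitive fluorescent probe for 2 h at 37 °C, washed, then exposed to H₂S donors for 5 h before confocal imaging. Controls were untreated cells, probe alone, and NaHS.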

[2] = test system: MCF7; assay: Antiproliferative activity against human MCF7 cells after 4 days by crystal violet staining based spectrophotometric method; format: functional, cell-based; settings: MCF7, 96 h
[3] = test system: WI-38; assay: Antiproliferative activity against human WI38 cells after 4 days by crystal violet staining based spectrophotometric method; format: ADME, cell-based; settings: WI-38, 96 h
[4] = Drug metabolism in pH 7.4 PBS buffer assessed as H2S release from compound at 5 mM incubated for 4 days by DNS-Az probe based fluorescence assay; format: physicochemical; settings: pH 7.4, 96 h, 5000 µM
Summary of the method: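 H₂S release in solution was measured with an H₂S-specific dansyl azide fluorescent probe after incubation at 37 °C for 4 days, against a blank sample.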

[5] = test system: MCF7; assay: Antiproliferative activity against human MCF7 cells after 72 hrs in presence of 10 uM Na2S by MTT assay; format: functional, cell-based; settings: MCF7, 72 h
Summary of the method: (§1)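 Na₂S, which forms H₂S immediately in water, was added together with the test compound to MCF7 cells as a single administration. Proliferation was read by MTT assay.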

[6] = Therapeutic index, ratio of IC50 for human WI38 cells to IC50 for human MCF7 cells
[7] = test system: MCF7; assay: Antiproliferative activity against human MCF7 cells after 72 hrs in presence of 100 uM Na2S by MTT assay; format: functional, cell-based; settings: MCF7, 72 h; summary of the method: as §1
[8] = test system: MCF7; assay: Antiproliferative activity against human MCF7 cells after 72 hrs in presence of 1 uM Na2S by MTT assay; format: functional, cell-based; settings: MCF7, 72 h; summary of the method: as §1
[9] = test system: SK-OV-3; assay: Antiproliferative activity against human SKOV3 cells after 4 days by crystal violet staining based spectrophotometric method; format: functional, cell-based; settings: SK-OV-3, 96 h
[10] = Permeability of the compound by PAMPA; format: physicochemical; settings: read-out: permeability

With `COc1ccc(P2(=S)Oc3ccccc3-c3ccccc3O2)cc1` the Drug metabolism [1] was “Metabolite_Detected”, the pIC50 [2] was 6.09 to 6.12 and the pIC50 [3] was 5.86. For the same compound, the H2S released [4] was 2 µM, the pIC50 [5] was 6.00 and the “Ratio IC50” value [6] was 2. The pIC50 [7] was 5.84, the pIC50 [8] was 5.93 and the pIC50 [9] was 6.12.
With `S=P1(c2ccccc2)Nc2ccccc2O1` (stereo not given) the Drug metabolism [1] was “Metabolite_Detected” and the pIC50 [3] was < 4.30.
For `COc1ccc(P2(=S)Nc3ccc(Cl)cc3N2)cc1` (stereo not given), the pIC50 [2] was < 3.40 and the pIC50 [9] was < 3.40.
With `S=P1(c2ccc(Oc3ccccc3)cc2)Nc2ccccc2O1` (stereo not given) the pIC50 [2] was 4.13, the pIC50 [3] was 3.90 and the pIC50 [9] was 4.34.
For `COc1ccc(P2(=O)Oc3ccccc3-c3ccccc3O2)cc1`, the pIC50 [2] was 4.16 to 4.96, the pIC50 [3] was 4.73 and the pIC50 [5] was 4.28. For the same compound, the pIC50 [7] was 4.30, the pIC50 [8] was 4.23 and the pIC50 [9] was 5.23.
In the case of `COc1ccc(P2(=S)Nc3ccccc3CO2)cc1` (stereo not given), the pIC50 [2] was 3.70, the pIC50 [3] was 3.41 and the pIC50 [9] was 4.04.
`Cc1ccc(S(=O)(=O)N2c3ccccc3OP2(=S)c2ccccc2)cc1` (stereo not given) gave a pIC50 [2] of 3.74, a pIC50 [3] of 3.45 and a pIC50 [9] of 3.64.
With `S=P1(c2ccccc2)NCc2ccccc2N1` (stereo not given) the pIC50 [2] was < 3.40, the pIC50 [3] was 3.76 and the pIC50 [9] was < 3.40.
`COc1ccc2c(c1)NP(=S)(c1ccc(Oc3ccccc3)cc1)O2` (stereo not given) gave a pIC50 [2] of 4.49 and a pIC50 [9] of 4.55.
`S=P1(c2ccccc2)OCc2cccc3cccc(c23)CO1` showed a pIC50 [2] of 4.15, a pIC50 [3] of 4.12 and a pIC50 [9] of 4.29.
In the case of `COc1ccc(P2(=S)OC[C@@H]3OC(C)(C)O[C@H]3CO2)cc1`, the pIC50 [2] was < 3.40, the pIC50 [3] was < 3.40 and the H2S released [4] was “Not Active”. It also gave a pIC50 [9] of 3.43.
With `S=P1(c2ccc(Oc3ccccc3)cc2)N[C@@H](c2ccccc2)[C@H](c2ccccc2)N1` the pIC50 [2] was < 3.40 and the pIC50 [9] was 4.31.
For `S=P(S)(NCc1ccccc1)c1ccc(Oc2ccccc2)cc1` (stereo not given), the Drug metabolism [1] was “Metabolite_Detected”, the pIC50 [3] was 3.98 and the Papp [10] was 19 nm/s. For the same compound, the pIC50 [9] was 4.33.
For `COc1ccc(P2(=S)Oc3ccc(Br)cc3-c3cc(Br)ccc3O2)cc1`, the pIC50 [2] was < 3.40, the H2S released [4] was “Not Active” and the pIC50 [9] was < 3.40.
Compound `COc1ccc(P2(=S)Oc3ccccc3O2)cc1` has a pIC50 [2] of 3.55, a pIC50 [3] of 3.60 and a pIC50 [9] of 3.71.
In the case of `S=P1(c2ccccc2)Oc2ccc(Br)cc2-c2cc(Br)ccc2O1`, the pIC50 [2] was < 3.40 and the pIC50 [9] was < 3.40.
`COc1cccc2c1OP(=S)(c1ccccc1)O2` (stereo not given) gave a pIC50 [2] of 4.39, a pIC50 [3] of 4.39 and a pIC50 [9] of 4.53.
In the case of `S=P1(c2ccccc2)Oc2ccccc2-c2ccccc2O1`, the pIC50 [2] was 3.85, the pIC50 [3] was 3.40 and the H2S released [4] was “Not Active”. The “Ratio IC50” value [6] was 3 and the pIC50 [9] was 3.99.
With `COc1ccc2c(c1)NP(=S)(c1ccccc1)O2` (stereo not given) the pIC50 [2] was 4.58 and the pIC50 [9] was 4.62.
Compound `O=S(=O)(c1ccc(Cl)cc1)N1c2ccccc2OP1(=S)c1ccccc1` (stereo not given) has a pIC50 [2] of 3.97 and a pIC50 [9] of 3.96.
For `S=P1(c2ccccc2)OCC2C3CCC(O3)C2CO1` (stereo not given), the pIC50 [2] was < 3.40, the pIC50 [3] was < 3.40 and the pIC50 [9] was < 3.40.
Compound `S=P1(c2ccc(Oc3ccccc3)cc2)Nc2ccccc2CO1` (stereo not given) has a pIC50 [2] of 4.53, a pIC50 [3] of 3.97 and a pIC50 [9] of 4.32.
In the case of `S=P1(c2ccccc2)OCc2ccccc2CO1`, the pIC50 [2] was < 3.40, the pIC50 [3] was 3.87 and the pIC50 [9] was 4.29.
Compound `S=P1(c2ccccc2)N[C@@H](c2ccccc2)[C@H](c2ccccc2)N1` has a pIC50 [2] of 3.78, a pIC50 [3] of 3.84 and a pIC50 [9] of 3.79.
With `S=P1(c2ccccc2)Oc2ccc(-c3ccccc3)cc2-c2cc(-c3ccccc3)ccc2O1` the pIC50 [2] was < 3.40 and the pIC50 [9] was < 3.40.
